T cruzi repl – T. cruzi replication inhibition. inhibition, % (concentration not given with the values). 1.4% of 300,000 active. T. cruzi beta-gal in NIH3T3, luminescence, 90 h. AID 1885;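 active = mean inhibition across valid replicates above about 55%, limit read from the data; inconclusive = mean below that limit but half or more replicates reach it; inactive = mean below it, under half of replicates reach it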;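 note: signal also drops with host cell toxicity which is not excluded here; 0% = plate median of DMSO wells and 100% = zero luminescence signal; higher percent means less beta-gal luminescence so fewer parasites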
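System – NIH/3T3 host cells with β-galactosidase reporter T. cruzi · Doses – single 50 nL compound addition per well in DMSO · Reagent – 5000 T. cruzi trypomastigotes/well · Medium – Low-serum DMEM with 2% FBS · Timing – ≥90 h infection period, 3 h prior cell attachment · Evaluation – parasite load inhibition, % · Technique – GalScreen luminescence, 60 min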
PvdQ acylase – P. aeruginosa PvdQ acylase inhibition | purified PvdQ acylase, fluorescence plate reader | inhibition, % at 10 µM | 0.063% of 340,000 active | AID 488965; in the data active = inhibition above about 30%, passing the limit was not always enough; inconclusive = no clear call, values can overlap the other calls;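 note: 0% = vehicle neutral wells and 100% = reference inhibitor wells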
PfHsp90 set2 – inhibits growth of yeast expressing Plasmodium falciparum Hsp90; S. cerevisiae expressing PfHsp90, BacTiter-Glo ATP, 48 h; yeast lacking PDR1 and PDR3 efflux regulators; inhibition, % at 9.4 µM; 0.32% of 310,000 active; AID 504621;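 active = every replicate shows inhibition above about 80%, whatever the replicate mean, limit read from the data; inconclusive = mean inhibition reaches the set limit but some replicate falls short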;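 note: 0% = DMSO neutral controls and 100% = 20 µM radicicol positive controls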
HSF-1 act – increases HSF-1 driven luciferase reporter signal; NIH3T3-HGL HSF-1 luciferase reporter, MG132, 8 h; 100% = twice DMSO control signal; activation, % at 9 µM; 1.7% of 300,000 active;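 active = mean replicate activation of at least 50% with a set share of replicates each reaching 50%; inconclusive = only one of those two conditions met; inactive = mean below 50% and too few replicates reaching it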;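 note: 0% = median of the neutral control wells and 100% = twice that signal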
N-glyco inh – N-linked glycosylation inhibition; 0.23% of 360,000 active; D54 ERlucT glycosylation luciferase reporter, 24 h; percent of 100 nM tunicamycin response; reporter increase, % at 12.5 µM;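 active = mean luciferase reporter signal, scaled so untreated is 0 and the glycosylation-blocking control 100, at or above a set limit in every replicate; inconclusive = mean reaches the limit but not every replicate does; inactive = mean below the limit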;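 note: luciferase carries N-glycosylation sites so blocking glycosylation raises the light; 0% = median of neutral control wells and 100% = median of 100 nM tunicamycin wells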
CaV13 FRET inh – Primary screen for inhibitors of IQ motif and Ca2+-dependent inactivation inhibitor domain binding in CACNA1D, Förster resonance energy transfer in living cells, … | HEK cells, CFP/YFP FRET ICDI-IQ, plate reader, 10 min; percent FRET-ratio fall versus neutral wells | inhibition, % at 12.3 µM | 0.098% of 340,000 active;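 active = mean replicate inhibition of at least 30% and at least 1% of replicates passing that level; inconclusive = only one of the two criteria is met; inactive = neither criterion is met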;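 note: 0% = median of the neutral control wells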
An asterisk follows results filed as active; u = inconclusive; x = no result given. Compounds with a hit are over-represented: about 3% of the library has one in this group of screens.

SMILES	T cruzi repl	PvdQ acylase	PfHsp90 set2	HSF-1 act	N-glyco inh	CaV13 FRET inh
CCCCCC[N+](C)(C)CCSSCC[N+](C)(C)CCCCCC	-4	-9	11	0	0	-4
CCCNC(=O)C1(C)CCN(Cc2ccc(OCc3ccccc3)cc2)C1 (centres undefined)	x	x	x	x	-3	-6
COc1cccc(C(=O)N[C@H](C(=O)N2CCC[C@H]2C(=O)NCc2ccccc2)c2ccccc2)c1	x	x	x	x	x	-4
Oc1cccc(-c2nc3ccc4ccccc4c3c3c2CCC3)c1	29	-4	u	59*	-1	-5
CCOc1ccc(NC(=O)Cn2sc3nc(C)cc(C)c3c2=O)cc1	50	9	23	27	1	x
C[C@H]1CN([C@@H](C)CO)C(=O)CCCn2nncc2CO[C@H]1CN(C)C(=O)NC1CCCCC1	x	x	x	x	1	-7
Oc1[nH]c2ccccc2c1N=NC(=S)N1CCOCC1	56*	2	0	87*	-16	x
O=C(NCCN1CCN(C(=O)c2ccc(Br)cc2)CC1)c1ccc(Br)cc1	4	-4	-20	68*	-1	x
CCC(C)(C)C(=O)Nc1ncc(S(=O)(=O)c2ccc([N+](=O)[O-])cc2)s1	39	-8	0	17	-3	x
O=[N+]([O-])c1cccnc1S(=O)(=O)c1ccccc1	68*	-16	9	u	-6	-5
COc1cccc(NC(=O)NC2(C(F)(F)F)Oc3ccccc3O2)c1	3	13	17	67*	-5	-5
Cc1cc(C)c(NC(=O)CN2C(=O)NC3(CCCCC3)C2=O)c(C)c1	-8	-12	15	-1	2	-7
CC(=O)NCC1(c2ccccc2)CCN(CCCC(=O)c2ccc(F)cc2)CC1	x	x	x	x	-1	-5
O=C(NNc1ccccc1[N+](=O)[O-])Nc1ccc(Cl)c(Cl)c1	38	12	-5	11	-7	-2
Cc1cc(NC(=O)CCCn2nc(C)c([N+](=O)[O-])c2C)no1	3	9	-8	-14	2	-15
Cc1ccc2c(N)c(C(=O)N(c3ccccc3)c3ccccc3)sc2n1	67*	-2	10	-54	-4	-6
Cc1c(C(=O)Nc2ccc3oc(-c4cccnc4)nc3c2)oc2ccccc12	21	-1	16	-34	30*	-5
COc1ccc(CN2c3ccccc3C(=O)CS2(=O)=O)cc1OC	x	x	x	x	x	-4
CN(C)CCCNC(=O)CCc1ncc(C(F)(F)F)cc1Cl	-6	9	-2	-5	-1	-4
COCCN(C(=O)COC(=O)CCCc1c[nH]c2ccccc12)c1c(N)n(Cc2ccccc2)c(=O)[nH]c1=O	x	8	x	x	2	-16
CC(C)=CCc1c2c(c3occ(-c4ccc(O)c(O)c4)c(=O)c3c1O)C=CC(C)(C)O2	x	-6	102*	x	4	x
COc1ccc(Nc2oc(-c3ccc(OC)cc3)nc2C#N)cc1	17	-16	21	68*	2	-4
CC(C)CCN(C)[C@H]1C[C@H]2c3[nH]c4ccccc4c3CCN2C[C@H]1[C@H](C)O	x	x	x	x	x	-4
O=C1C=CC(=O)N1c1ccc(Sc2ccc([N+](=O)[O-])cc2)cc1	5	x	x	82*	x	x
COc1ccc(S(=O)(=O)Nc2ccc3c(c2)C(=O)N([C@H](C)CO)C[C@H](C)[C@H](CN(C)C(=O)Nc2ccc(F)cc2)OCCCC[C@@H](C)O3)cc1	x	x	x	x	x	-6
SMILES	T cruzi repl	PvdQ acylase	PfHsp90 set2	HSF-1 act	N-glyco inh	CaV13 FRET inh
Cc1cccc(C(C)C)c1NC(=O)COC(=O)c1cccc(S(=O)(=O)N2CCc3ccccc3C2)c1	-14	-11	-24	56*	12	-4
COc1ccccc1Nc1nc(N)nc(-c2oc3ccccc3c2C)n1	7	-16	-12	15	1	-4
CN1CCN(C(=S)c2ccc(-c3cccc(Cl)c3Cl)o2)CC1	10	-20	32	68*	-7	-2
COC(=O)[C@]12C[C@H](CC(=O)N3CCSCC3)C(=O)N(Cc3ccc4c(c3)OCO4)C1=C[C@H](C(C)(C)C)O[C@@H]2C	x	x	x	x	x	-9
O=C(c1ccccc1)c1ccc(NCCCn2ccnc2)c([N+](=O)[O-])c1	56*	-1	-3	6	-3	-4
COc1ccc(/C=N/Nc2nc3ccccc3[nH]2)c(OC)c1OC	-5	-10	-37	108*	-14	4
O=C1CC(c2ccccc2)n2nc(NC(=O)c3ccccc3)nc2N1 (centres undefined)	-16	-14	-15	64*	0	-3
Oc1ccc(N2CCN(Cc3ccc(OCCCN4CCCCC4)cc3)CC2)cc1	69*	-25	14	-3	-6	0
Cc1ccc(N2CCN(CCc3nc4cc(NC(=O)c5ccco5)ccc4n3C)CC2)cc1	-8	-1	x	69*	-10	-4
O=C(Nc1ccc(N2CCCCC2)c(Cl)c1)c1ccc(N2CCOCC2)c([N+](=O)[O-])c1	62*	8	-14	-10	-11	-8
COc1ccc(C(CC(=O)Nc2cc(OC)cc(OC)c2)n2cccc2)cc1 (centres undefined)	56*	-9	19	8	1	-4
Cc1ccc(S(=O)(=O)NCC(=O)OCC(=O)Nc2ccc3c(c2)OCCO3)cc1	x	-15	-19	x	-2	-6
N=C1C(c2nc3ccccc3s2)=C(O)CN1C1CCC(O)CC1 (centres undefined)	-3	x	x	-2	x	-2
Cc1cccc(Nc2nc3ccccc3s2)c1C	34	-11	-11	125*	-12	-3
O=C(NCCc1ccccc1)c1n[nH]c2ccccc12	12	-9	-31	59*	-2	-3
O=C(NCC1CC1)c1cc([N+](=O)[O-])cc([N+](=O)[O-])c1	61*	68*	-11	36	2	-20
COc1ccccc1N1CCN(C2CCC(C)CC2)CC1 (centres undefined)	-9	-18	-3	-22	-1	50*
O=C(N/N=C/C(Br)=C/c1ccccc1)c1cnccn1	-13	7	-8	259*	9	-3
COc1cc2nc(SCc3ccc(C(F)(F)F)cc3)n(Cc3cccs3)c(=N)c2cc1OC	27	-14	-22	-11	-4	-5
COC(=O)c1cc2c(c3c4cc(C)ccc4n(S(=O)(=O)c4ccccc4)c13)C(=O)N(Cc1ccc(C(F)(F)F)cc1)C2	x	x	x	x	x	-4
Cc1oc(-c2cccc(Cl)c2)nc1CN1CCCC(C(=O)NCCCN2CCOCC2)C1 (centres undefined)	63*	-3	23	3	-1	-4
Cc1cc(C)n(CC(O)COc2ccccc2Br)n1 (centres undefined)	-8	-7	-18	14	-1	-21
COC(=O)C1=C(C)N(Cc2ccc(C(F)(F)F)cc2)C(=NCC2CC2)NC1c1ccccc1C(F)(F)F (centres undefined)	x	x	x	x	x	-4
CCOc1ccc(N2CC(C(=O)N3CCc4ccccc43)CC2=O)cc1 (centres undefined)	1	8	10	52*	3	-7
CCCCOCC1CN(CCCC)S(=O)(=O)c2c(Oc3ccc(C)cc3)cccc2O1 (centres undefined)	x	x	x	x	x	-9

High-throughput results: PubChem BioAssay, Broad Institute
